Laboratory results taken from ChEMBL document CHEMBL2021876, “New pyridobenzoxazepine derivatives derived from 5-(4-methylpiperazin-1-yl)-8-chloro-pyrido[2,3-b][1,5]benzoxazepine (JL13): chemical synthesis and pharmacological evaluation” (J Med Chem, 2012).

Assays:
[1] = In vivo displacement of [3H]Nemonapride from dopamine D4 receptor in Sprague-Dawley rat medial-prefrontal cortex at 13.75 mg/kg, ip qd for 28 days by autoradiography relative to control; assay type: functional; settings: route intraperitoneal
[2] = In vivo displacement of [3H]Nemonapride from dopamine D4 receptor in Sprague-Dawley rat dorsolateral frontal cortex at 13.75 mg/kg, ip qd for 28 days by autoradiography relative to control; assay type: functional; settings: route intraperitoneal
[3] = In vivo displacement of [3H]Nemonapride from dopamine D4 receptor in Sprague-Dawley rat nucleus accumbens at 13.75 mg/kg, ip qd for 28 days by autoradiography relative to control; assay type: functional; settings: route intraperitoneal
[4] = system: Caudate-putamen; assay: In vivo displacement of [3H]Nemonapride from dopamine D4 receptor in Sprague-Dawley rat medial part of caudate putamen at 13.75 mg/kg, ip qd for 28 days by autoradiography relative to control; assay type: functional; settings: route intraperitoneal
[5] = system: Hippocampus; assay: In vivo displacement of [3H]Nemonapride from dopamine D4 receptor in Sprague-Dawley rat hippocampus at 13.75 mg/kg, ip qd for 28 days by autoradiography relative to control; assay type: functional; settings: route intraperitoneal
[6] = In vivo displacement of [3H]Nemonapride from dopamine D4 receptor in Sprague-Dawley rat entorhinal cortex at 13.75 mg/kg, ip qd for 28 days by autoradiography relative to control; assay type: functional; settings: route intraperitoneal
[7] = biological target: T1, Serotonin 1a (5-HT1a) receptor/Adrenergic receptor alpha-1 (Rattus norvegicus) (UniProt P15823+P23944+P43140+P19327); assay: In vivo displacement of [3H]8-OH-DPAT from 5HT1A receptor in Sprague-Dawley rat nucleus accumbens at 13.75 mg/kg, ip qd for 28 days by autoradiography relative to control; assay type: functional, organism-based; set-up: dose 13.75 mg/kg
Summary of the method: (§1)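 Male Sprague-Dawley rats (200−225 g, N = 8/group) dosed ip once daily for 28 days, vehicle controls, decapitated; 10 μm frozen coronal sections. Preincubation 1 h RT in 50 mM Tris-HCl pH 7.6, 0.1% ascorbic acid, 4 mM CaCl2, 10 μM pargyline; then 1 h RT with 2.0 nM [3H]8-OH-DPAT. Nonspecific: 1 μM 5-HT. Saturating conditions; binding in fmol/mg tissue, % of control, mean ± SEM.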

[8] = system: Caudate-putamen; assay: In vivo displacement of [3H]8-OH-DPAT from 5HT1A receptor in Sprague-Dawley rat medial part of caudate putamen at 13.75 mg/kg, ip qd for 28 days by autoradiography relative to control; assay type: functional; settings: route intraperitoneal; summary of the method: as §1
[9] = system: Caudate-putamen; assay: In vivo displacement of [3H]8-OH-DPAT from 5HT1A receptor in Sprague-Dawley rat lateral part of caudate putamen at 13.75 mg/kg, ip qd for 28 days by autoradiography relative to control; assay type: functional; settings: route intraperitoneal; summary of the method: as §1
[10] = system: Hippocampus; assay: In vivo displacement of [3H]8-OH-DPAT from 5HT1A receptor in Sprague-Dawley rat hippocampus CA3 region at 13.75 mg/kg, ip qd for 28 days by autoradiography relative to control; assay type: functional; settings: route intraperitoneal; summary of the method: as §1
[11] = biological target: T1, Serotonin 1a (5-HT1a) receptor/Adrenergic receptor alpha-1 (Rattus norvegicus); assay: In vivo displacement of [3H]8-OH-DPAT from 5HT1A receptor in Sprague-Dawley rat entorhinal cortex at 13.75 mg/kg, ip qd for 28 days by autoradiography relative to control; assay type: functional, organism-based; set-up: dose 13.75 mg/kg; summary of the method: as §1
[12] = In vivo displacement of [3H]Ketanserin from 5HT2A receptor in Sprague-Dawley rat medial-prefrontal cortex at 13.75 mg/kg, ip qd for 28 days by autoradiography relative to control; assay type: functional; settings: route intraperitoneal
Summary of the method: (§2)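 Rats (male Sprague-Dawley, N = 8/group) given daily ip injections for 28 days versus vehicle. Brain sections preincubated 1 h RT in 50 mM Tris-HCl pH 7.7, then 1 h RT with 3.0 nM [3H]ketanserin plus 1 μM prazosin and 100 nM tetrabenazine. Nonspecific: 1 μM methysergide. Washes 2 × 30 min ice-cold. Readout fmol/mg tissue as % of control, mean ± SEM.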

[13] = In vivo displacement of [3H]Ketanserin from 5HT2A receptor in Sprague-Dawley rat nucleus accumbens at 13.75 mg/kg, ip qd for 28 days by autoradiography relative to control; assay type: functional; settings: route intraperitoneal; summary of the method: as §2
[14] = biological target: 5-hydroxytryptamine receptor 2A (Homo sapiens, UniProt P28223); assay: Displacement of [3H]ketanserin from human recombinant 5HT2A receptor expressed in CHO cells after 60 mins by liquid scintillation counting; assay type: cell-based
[15] = biological target: T2, 5-hydroxytryptamine receptor 1A (Homo sapiens, UniProt P08908); assay: Displacement of [3H]8-OH-DPAT from human recombinant 5HT1A receptor expressed in CHO cells after 60 mins by liquid scintillation counting; assay type: cell-based
T2 sequence (P08908 whole entry): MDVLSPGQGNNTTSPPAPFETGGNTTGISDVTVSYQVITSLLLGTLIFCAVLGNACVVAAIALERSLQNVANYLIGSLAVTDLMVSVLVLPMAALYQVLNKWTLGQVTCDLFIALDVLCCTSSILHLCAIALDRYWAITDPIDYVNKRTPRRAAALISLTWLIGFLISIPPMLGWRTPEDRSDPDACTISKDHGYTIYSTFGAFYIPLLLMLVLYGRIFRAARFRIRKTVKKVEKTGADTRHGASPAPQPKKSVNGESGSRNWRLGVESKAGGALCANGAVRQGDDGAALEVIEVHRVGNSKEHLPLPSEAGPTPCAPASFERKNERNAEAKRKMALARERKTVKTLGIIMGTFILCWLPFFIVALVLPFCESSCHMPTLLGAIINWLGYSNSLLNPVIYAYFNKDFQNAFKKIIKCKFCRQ

[16] = Lipophilicity, log K of the compound in IAM-PC-DD2 HPLC column by UV method; assay type: physicochemical; settings: artificial membrane
[17] = In vivo displacement of [3H]SCH-23390 from dopamine D1 receptor in Sprague-Dawley rat nucleus accumbens at 13.75 mg/kg, ip qd for 28 days by autoradiography relative to control; assay type: functional; settings: route intraperitoneal
Summary of the method: (§3)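 Forebrain sections from male Sprague-Dawley rats (N = 8/group) after 28 days of daily ip injections versus vehicle. Incubation 1 h RT in 50 mM Tris-HCl pH 7.4, 120 mM NaCl, 5 mM KCl, 2 mM CaCl2, 1 mM MgCl2 with 1 nM [3H]SCH-23390 and 100 nM ketanserin. Nonspecific: 1 μM cis-flupenthixol. Saturating conditions; fmol/mg tissue, % of control.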

[18] = system: Caudate-putamen; assay: In vivo displacement of [3H]SCH-23390 from dopamine D1 receptor in Sprague-Dawley rat lateral part of caudate putamen at 13.75 mg/kg, ip qd for 28 days by autoradiography relative to control; assay type: functional; settings: route intraperitoneal; summary of the method: as §3
[19] = In vivo displacement of [3H]SCH-23390 from dopamine D1 receptor in Sprague-Dawley rat entorhinal cortex at 13.75 mg/kg, ip qd for 28 days by autoradiography relative to control; assay type: functional; settings: route intraperitoneal; summary of the method: as §3
[20] = system: Caudate-putamen; assay: In vivo displacement of [3H]Nemonapride from dopamine D2 receptor in Sprague-Dawley rat lateral of caudate putamen at 13.75 mg/kg, ip qd for 28 days by autoradiography relative to control; assay type: functional; settings: route intraperitoneal
Summary of the method: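 Male Sprague-Dawley rats, N = 8/group, daily ip dosing for 28 days with vehicle controls; cryostat sections (10 μm) preincubated 1 h RT. Incubation 1 h RT in 50 mM Tris-HCl pH 7.4, 120 mM NaCl, 5 mM KCl, 2 mM CaCl2, 1 mM MgCl2 with 1 nM [3H]nemonapride, 0.5 μM DTG, 0.1 μM pindolol. Nonspecific: 10 μM S(−)-sulpiride. Values fmol/mg tissue, % of control.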

Sequence of 5-hydroxytryptamine receptor 2A (P28223 whole entry): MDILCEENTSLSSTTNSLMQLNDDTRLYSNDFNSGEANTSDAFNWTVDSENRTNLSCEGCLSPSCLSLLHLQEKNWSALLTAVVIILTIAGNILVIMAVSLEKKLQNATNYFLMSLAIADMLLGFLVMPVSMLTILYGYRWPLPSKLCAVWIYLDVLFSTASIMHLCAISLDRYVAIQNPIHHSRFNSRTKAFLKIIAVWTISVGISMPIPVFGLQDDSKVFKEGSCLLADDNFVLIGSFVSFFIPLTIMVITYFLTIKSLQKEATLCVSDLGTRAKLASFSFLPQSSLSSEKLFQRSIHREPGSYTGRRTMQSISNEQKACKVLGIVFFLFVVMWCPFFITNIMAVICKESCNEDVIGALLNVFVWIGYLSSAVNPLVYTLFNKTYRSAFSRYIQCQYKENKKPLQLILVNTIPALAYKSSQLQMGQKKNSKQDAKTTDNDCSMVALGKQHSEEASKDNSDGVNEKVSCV

Clc1ccc2c(c1)N=C(N1CCNCC1)c1cccnc1O2
inhibition in vivo at 13.75 mg/kg [1]: 110% | inhibition in vivo at 13.75 mg/kg [2]: 108% | inhibition in vivo at 13.75 mg/kg [3]: 178% | inhibition in vivo at 13.75 mg/kg [4]: 166% | inhibition in vivo at 13.75 mg/kg [5]: 117% | inhibition in vivo at 13.75 mg/kg [6]: 103% | inhibition [7]: 88% | inhibition in vivo at 13.75 mg/kg [8]: 87% | inhibition in vivo at 13.75 mg/kg [9]: 95% | inhibition in vivo at 13.75 mg/kg [10]: 105% | inhibition [11]: 103% | inhibition in vivo at 13.75 mg/kg [12]: 56% | inhibition in vivo at 13.75 mg/kg [13]: 98% | Ki [14]: 0.131 µM | Ki [15]: 0.375 µM | log K [16]: 2.68 | inhibition in vivo at 13.75 mg/kg [17]: 128% | inhibition in vivo at 13.75 mg/kg [18]: 132% | inhibition in vivo at 13.75 mg/kg [19]: 96% | inhibition in vivo at 13.75 mg/kg [20]: 98%
